From ChEMBL document CHEMBL3351588, “Design, synthesis and biological evaluation of N-alkyl or aryl substituted isoindigo derivatives as potential dual cyclin-dependent kinase 2 (CDK2)/glycogen synthase kinase 3β (GSK-3β) phosphorylation inhibitors” (Eur J Med Chem, 2014)
The source made the active and inactive calls. The rule behind the calls is not given here.

Experiments:
[1] = system: K562; test: Induction of cell cycle arrest in human K562 cells assessed as accumulation at S phase at 30 uM after 24 hrs by propidium iodide staining based flow cytometry (reference value: 44.90%); format: functional
[2] = system: K562; test: Induction of apoptosis in human K562 cells assessed as necrotic cells level at 20 uM after 24 hrs by Annexin V-FITC/propidium iodide staining based flow cytometry (reference value: 0.0%); format: functional
How it was run: (§1)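 K562 cells exposed for 24 h or 48 h to 0, 5.0, 10.0, 15.0, 20.0 or 30.0 µM; vehicle DMSO 0.5% v/v. Cells stained with FITC-Annexin V, then counterstained with PI, and analysed by FACScan flow cytometry. Quadrants: Annexin V−/PI− viable; Annexin V+/PI− early apoptotic; Annexin V+/PI+ late apoptotic/necrotic.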

[3] = system: K562; test: Induction of apoptosis in human K562 cells assessed as early apoptotic cells level at 10 uM after 48 hrs by Annexin V-FITC/propidium iodide staining based flow cytometry (reference value: 0.24%); format: functional; how it was run: as §1
[4] = system: K562; test: Induction of apoptosis in human K562 cells assessed as necrotic cells level at 30 uM after 48 hrs by Annexin V-FITC/propidium iodide staining based flow cytometry (reference value: 0.01%); format: functional; how it was run: as §1
[5] = system: K562; test: Reduction in cyclin A protein expression in human K562 cells at 5 to 30 uM after 24 hrs by Western blotting method; format: functional, cell-based
[6] = system: K562; test: Induction of cell morphological changes in human K562 cells assessed as nuclear fragmentation at 5 to 30 uM after 24 hrs by Hoechst 33342/propidium iodide staining based inverted fluorescence microscopy; format: functional
How it was run: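 Cells treated for 24 h with 5.0–30.0 μM or with 0.5% DMSO, then collected and washed with PBS. Stained with Hoechst 33342 (5.0 μg/mL, 10 min, 37 °C), then with PI (10.0 μg/mL, 10 min, room temperature, dark). Nuclei scored by fluorescence microscopy as condensed/bright, fragmented, or PI-positive.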

[7] = system: K562; test: Induction of apoptosis in human K562 cells assessed as viable cells level at 5 uM after 48 hrs by Annexin V-FITC/propidium iodide staining based flow cytometry (reference value: 99.21%); format: functional; how it was run: as §1
[8] = system: K562; test: Induction of apoptosis in human K562 cells assessed as viable cells level at 10 uM after 48 hrs by Annexin V-FITC/propidium iodide staining based flow cytometry (reference value: 99.21%); format: functional; how it was run: as §1
[9] = system: K562; test: Induction of apoptosis in human K562 cells assessed as necrotic cells level at 15 uM after 48 hrs by Annexin V-FITC/propidium iodide staining based flow cytometry (reference value: 0.01%); format: functional; how it was run: as §1
[10] = system: K562; test: Induction of apoptosis in human K562 cells assessed as early apoptotic cells level at 5 uM after 24 hrs by Annexin V-FITC/propidium iodide staining based flow cytometry (reference value: […]); format: functional
[11] = system: K562; test: Induction of apoptosis in human K562 cells assessed as viable cells level at 20 uM after 24 hrs by Annexin V-FITC/propidium iodide staining based flow cytometry (reference value: 97.64%); format: functional; how it was run: as §1
[12] = system: K562; test: Induction of apoptosis in human K562 cells assessed as viable cells level at 20 uM after 48 hrs by Annexin V-FITC/propidium iodide staining based flow cytometry (reference value: 99.21%); format: functional; how it was run: as §1
[13] = system: K562; test: Induction of cell cycle arrest in human K562 cells assessed as accumulation at G2/M phase at 30 uM after 24 hrs by propidium iodide staining based flow cytometry (reference value: 18.96%); format: functional
[14] = system: K562; test: Induction of cell cycle arrest in human K562 cells assessed as accumulation at G0/G1 phase at 10 uM after 24 hrs by propidium iodide staining based flow cytometry (reference value: 36.14%); format: functional
[15] = system: K562; test: Induction of apoptosis in human K562 cells assessed as viable cells level at 30 uM after 48 hrs by Annexin V-FITC/propidium iodide staining based flow cytometry (reference value: 99.21%); format: functional; how it was run: as §1
[16] = system: K562; test: Induction of apoptosis in human K562 cells assessed as late apoptotic cells level at 20 uM after 48 hrs by Annexin V-FITC/propidium iodide staining based flow cytometry (reference value: 0.54%); format: functional; how it was run: as §1
[17] = system: K562; test: Induction of cell cycle arrest in human K562 cells assessed as accumulation at G2/M phase at 10 uM after 24 hrs by propidium iodide staining based flow cytometry (reference value: 18.96%); format: functional
[18] = system: K562; test: Induction of apoptosis in human K562 cells assessed as late apoptotic cells level at 10 uM after 24 hrs by Annexin V-FITC/propidium iodide staining based flow cytometry (reference value: 0.79%); format: functional; how it was run: as §1
[19] = Cytotoxicity against human VEC cells after 48 hrs by SRB assay; format: cell-based
How it was run: (§2)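 Cells seeded at 5 × 10³ per well and allowed to attach for 12 h, then exposed to a range of drug concentrations in their own medium for 48 h. Fixed with ice-cold TCA for 1 h at 4 °C, washed, then stained with 0.4% SRB for 30 min at room temperature. IC50 is the mean of three independent experiments.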

[20] = system: K562; test: Induction of apoptosis in human K562 cells assessed as viable cells level at 30 uM after 24 hrs by Annexin V-FITC/propidium iodide staining based flow cytometry (reference value: 97.64%); format: functional; how it was run: as §1
[21] = system: K562; test: Induction of apoptosis in human K562 cells assessed as early apoptotic cells level at 30 uM after 24 hrs by Annexin V-FITC/propidium iodide staining based flow cytometry (reference value: […]); format: functional
[22] = system: K562; test: Induction of cell cycle arrest in human K562 cells assessed as accumulation at G0/G1 phase at 30 uM after 24 hrs by propidium iodide staining based flow cytometry (reference value: 36.14%); format: functional
[23] = system: K562; test: Induction of apoptosis in human K562 cells assessed as late apoptotic cells level at 30 uM after 48 hrs by Annexin V-FITC/propidium iodide staining based flow cytometry (reference value: 0.54%); format: functional; how it was run: as §1
[24] = system: K562; test: Induction of apoptosis in human K562 cells assessed as viable cells level at 15 uM after 48 hrs by Annexin V-FITC/propidium iodide staining based flow cytometry (reference value: 99.21%); format: functional; how it was run: as §1
[25] = system: K562; test: Induction of apoptosis in human K562 cells assessed as early apoptotic cells level at 5 uM after 48 hrs by Annexin V-FITC/propidium iodide staining based flow cytometry (reference value: 0.24%); format: functional; how it was run: as §1
[26] = system: K562; test: Induction of apoptosis in human K562 cells after 24 hrs by Annexin V-FITC/propidium iodide staining based flow cytometry; format: functional, cell-based; how it was run: as §1
[27] = system: K562; test: Induction of apoptosis in human K562 cells assessed as early apoptotic cells level at 15 uM after 48 hrs by Annexin V-FITC/propidium iodide staining based flow cytometry (reference value: 0.24%); format: functional; how it was run: as §1
[28] = system: K562; test: Cytotoxicity against human K562 cells after 48 hrs by SRB assay; format: functional, cell-based; settings: K562, 48 h; how it was run: as §2
[29] = system: K562; test: Induction of apoptosis in human K562 cells assessed as necrotic cells level at 30 uM after 24 hrs by Annexin V-FITC/propidium iodide staining based flow cytometry (reference value: 0.0%); format: functional; how it was run: as §1
[30] = system: K562; test: Induction of cell cycle arrest in human K562 cells assessed as accumulation at G0/G1 phase at 5 uM after 24 hrs by propidium iodide staining based flow cytometry (reference value: 36.14%); format: functional
[31] = system: K562; test: Induction of necrosis in human K562 cells after 48 hrs by Annexin V-FITC/propidium iodide staining based flow cytometry; format: functional, cell-based

COc1ccc(N2C(=O)/C(=C3/C(=O)Nc4ccccc43)c3ccccc32)cc1 showed an Activity [1] of 62.77%, an Activity [2] of 0.01% and an Activity [3] of 1.68%. For the same compound, the Activity [4] was 1.3%, the inhibition [5] was “Dose-dependent effect” and the Activity [6] was “Active”. The Activity [7] was 97.78%, the Activity [8] was 96.91% and the Activity [9] was 0.02%. For the same compound, the Activity [10] was 2.25%, the Activity [11] was 72.9% and the Activity [12] was 82.42%. For the same compound, the Activity [13] was 11.8%, the Activity [14] was 34.81% and the Activity [15] was 62.69%. For the same compound, the Activity [16] was 11.56%, the Activity [17] was 14.31% and the Activity [18] was 2.45%. For the same compound, the IC50 [19] was over 200 µM, the Activity [20] was 56.98% and the Activity [21] was 23%. For the same compound, the Activity [22] was 25.43%, the Activity [23] was 42.09% and the Activity [24] was 95.68%. The Activity [25] was 1.46%, the Activity [26] was “Dose-dependent effect” and the Activity [27] was 2.1%. For the same compound, the IC50 [28] was 7.8 µM, the Activity [29] was 0% and the Activity [30] was 37.16%. The Activity [31] was “Dose-dependent effect”.
